Measured values from ChEMBL document CHEMBL1146333, “Synthesis and antitumor evaluation of a novel series of triaminotriazine derivatives” (Bioorg Med Chem, 2007).
Activity calls are given as the source filed them. The calls are words filed in the database; no cut-off is given here.

Columns and labels:
HT-29 [1] = experiment: Growth inhibition of human HT29 cells at 10 uM after 72 hrs by SRB assay; assay type: functional; conditions: for inhibition at 10 µM: HT-29, 72 h
Summary of the method: (§1)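 SRB growth assay on HCT-116 or HT-29 cells (RPMI-1640, 10% FBS, 37 °C, 5% CO2). Seeded at 6000 cells/well, attached overnight, exposed in triplicate at 10 μM for 72 h. Cells TCA-fixed, SRB-stained, A515 read. Percent inhibition = [1 − A515 treated/A515 control] × 100; mean of three determinations.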

HCT-116 [2] = experiment: Growth inhibition of human HCT116 cells at 10 uM after 72 hrs by SRB assay; assay type: functional; conditions: for inhibition at 10 µM: HCT-116, 72 h; summary of the method: as §1
HT-29 [3] = experiment: Growth inhibition of human HT29 cells after 72 hrs by SRB assay; assay type: functional, cell-based; conditions: HT-29, 72 h
Summary of the method: (§2)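 HCT-116 and HT-29 human colorectal lines (ATCC) grown in RPMI-1640 with 10% FBS, 2 mmol/L glutamine, penicillin/streptomycin, at 37 °C in 5% CO2. Seeded at 6000 cells/well, attached overnight, then treated in triplicate with graded concentrations for 72 h. Cells fixed in 10% TCA, stained with SRB, and A515 read. IC50 obtained by the Logit method; mean of three independent tests.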

HCT-116 [4] = experiment: Growth inhibition of human HCT116 cells after 72 hrs by SRB assay; assay type: functional, cell-based; conditions: HCT-116, 72 h; summary of the method: as §2
[5] = Elimination half life in Sprague-Dawley rat at 10 mg/kg, po; assay type: ADME, organism-based; set-up: dose 10 mg/kg, route oral; conditions: in vivo
Summary of the method: (§3)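 Sprague–Dawley rats given one oral gavage dose of 10 mg/kg suspended in 0.5% CMC-Na. Orbital-sinus blood drawn at 0, 5, 15, 30 min and 1, 2, 4, 6, 8 h; plasma frozen at −70 °C, extracted with EtOAc, and quantified by LC–MS/MS. Cmax and Tpeak read directly from the data; t1/2 = 0.693/k; mean ± SD.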

Rattus norvegicus = experiment: Volume of distribution in Sprague-Dawley rat at 2 mg/kg, iv; assay type: ADME, organism-based; set-up: dose 2 mg/kg, route intravenous; conditions: in vivo
Summary of the method: (§4)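 Sprague–Dawley rats acclimatized one week, then given one iv dose of 2 mg/kg in PEG400:cremophor (100:15, v/v). Orbital-sinus blood drawn under light ether at 0, 5, 15, 30 min and 1, 2, 4, 6, 8 h; plasma stored at −70 °C.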

[6] = Clearance in Sprague-Dawley rat at 2 mg/kg, iv; assay type: ADME, organism-based; set-up: dose 2 mg/kg, route intravenous; conditions: in vivo; summary of the method: as §4
Mus musculus [7] = experiment: Increase in body weight in KM mouse at 100 mg/kg, ip; assay type: functional; conditions: route intraperitoneal
[8] = Elimination half life in Sprague-Dawley rat at 2 mg/kg, iv; assay type: ADME, organism-based; set-up: dose 2 mg/kg, route intravenous; conditions: in vivo; summary of the method: as §4
Mus musculus [9] = experiment: Tumor weight in KM mouse at 100 mg/kg, ip; assay type: functional; conditions: route intraperitoneal
[10] = Cmax in Sprague-Dawley rat at 10 mg/kg, po after 15 mins; assay type: ADME, organism-based; set-up: dose 10 mg/kg, route oral; conditions: in vivo; summary of the method: as §3
[11] = Mean resident time in Sprague-Dawley rat at 2 mg/kg, iv; assay type: ADME, organism-based; set-up: dose 2 mg/kg, route intravenous; conditions: in vivo; summary of the method: as §4
[12] = Oral bioavailability in Sprague-Dawley rat at 10 mg/kg; assay type: ADME, organism-based; conditions: in vivo
Summary of the method: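 Rats received 10 mg/kg oral (0.5% CMC-Na) or 2 mg/kg iv (PEG400:cremophor 100:15). Serial plasma samples, 0–8 h, quantified by LC–MS/MS after EtOAc extraction. F = (AUCoral × Dose_iv)/(AUC_iv × Dose_oral) × 100%.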

Mus musculus [13] = experiment: Tumor weight in KM mouse at 200 mg/kg, ip after 7 days; assay type: functional; conditions: route intraperitoneal
Summary of the method: (§5)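 Sarcoma 180 cells implanted in the axilla of female KM mice (6–8 weeks) on Day 0, randomized on Day 1 (control 20/group, treated 10/group). Treated mice got 200 mg/kg ip once daily for 7 days, suspended in 0.5% CMC. Mice killed 24 h after the last dose; body and tumor weights taken. Inhibition = (control − treated mean tumor weight)/control mean tumor weight × 100%.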

Sarcoma-180 = experiment: Antitumor activity in sarcoma180 cells implanted in KM mouse at 200 mg/kg, ip after 7 days; assay type: functional; conditions: route intraperitoneal; summary of the method: as §5
Mus musculus [14] = experiment: Increase in body weight in KM mouse at 200 mg/kg, ip after 7 days; assay type: functional; conditions: route intraperitoneal; summary of the method: as §5
[15] = Mean resident time in Sprague-Dawley rat at 10 mg/kg, po; assay type: ADME, organism-based; set-up: dose 10 mg/kg, route oral; conditions: in vivo; summary of the method: as §3

SMILES	inhibition at 10 µM (HT-29 [1]) [%]	inhibition at 10 µM (HCT-116 [2]) [%]	also measured
COc1ccc(Nc2nc(Nc3ccc(F)cc3)nc(N3CCOCC3)n2)cc1	82.3	–	Activity (HCT-116 [2]): inactive
c1ccc(Nc2nc(Nc3ccccc3)nc(N3CCOCC3)n2)cc1	85	81.3	IC50 (HT-29 [3]): 31 µM; IC50 (HCT-116 [4]): 4.7 µM
NS(=O)(=O)c1ccc(Nc2nc(Nc3ccccc3)nc(N3CCOCC3)n2)cc1	80.4	96.2	IC50 (HCT-116 [4]): 2 µM
COc1cccc(Nc2nc(Nc3ccccc3)nc(N3CCOCC3)n2)c1	87.4	82.6	IC50 (HT-29 [3]): 39 µM
Fc1ccc(Nc2nc(NCc3ccccc3)nc(N3CCOCC3)n2)cc1	87.1	10.1	–
c1ccc(CNc2nc(N3CCOCC3)nc(N3CCOCC3)n2)cc1	5.2	–	Activity (HCT-116 [2]): inactive
COc1ccc(Nc2nc(Nc3ccccc3)nc(N3CCN(CCO)CC3)n2)cc1	77.3	19	–
COc1ccc(Nc2nc(Nc3ccc(S(N)(=O)=O)cc3)nc(N3CCOCC3)n2)cc1	83.2	69	–
c1ccc(CNc2nc(Nc3ccccc3)nc(N3CCOCC3)n2)cc1	90.5	48.7	–
Clc1ccc(Nc2nc(Nc3ccccc3)nc(N3CCOCC3)n2)cc1	87.1	51.7	IC50 (HT-29 [3]): 37 µM
COc1ccc(Nc2nc(Nc3ccc(OC)cc3)nc(N3CCN(CCO)CC3)n2)cc1	49.3	–	Activity (HCT-116 [2]): inactive
FC(F)(F)Oc1ccc(Nc2nc(Nc3ccccc3)nc(N3CCOCC3)n2)cc1	87.3	63.4	–
COc1ccc(Nc2nc(NCc3ccccc3)nc(N3CCOCC3)n2)cc1	88.4	20.1	–
COc1ccc(Nc2nc(NCCO)nc(Nc3ccccc3)n2)cc1	13.7	–	Activity (HCT-116 [2]): inactive
c1ccc(CNc2nc(NCc3ccccc3)nc(N3CCOCC3)n2)cc1	50	–	Activity (HCT-116 [2]): inactive
CCOc1ccc(Nc2nc(Nc3ccccc3)nc(N3CCOCC3)n2)cc1	87.5	64.1	–
COc1ccc(Nc2nc(NCCN3CCOCC3)nc(Nc3ccccc3)n2)cc1	74.6	–	Activity (HCT-116 [2]): inactive
COc1ccc(Nc2nc(Nc3ccccc3)nc(N3CCOCC3)n2)cc1	100	81.4	half-life [5]: 69.6 min; IC50 (HT-29 [3]): 30 µM; Vdss (Rattus norvegicus): 2.11 L/kg; clearance [6]: 22.7 mL/min/kg; Activity (Mus musculus [7]): 29.3 g; half-life [8]: 65.4 min; Activity (Mus musculus [9]): 1.65 g; Cmax [10]: 1290 ng/mL; IC50 (HCT-116 [4]): 0.76 µM; MRT [11]: 1.06 h; bioavailability [12]: 30.9%; Activity (Mus musculus [13]): 0.89 g; Activity (Sarcoma-180): 40.7%; Activity (Mus musculus [14]): 27.3 g; MRT [15]: 1.88 h
OCCNc1nc(Nc2ccccc2)nc(Nc2ccccc2)n1	33.9	–	Activity (HCT-116 [2]): inactive

SMILES	inhibition at 10 µM (HT-29 [1]) [%]	inhibition at 10 µM (HCT-116 [2]) [%]	also measured
Brc1ccc(Nc2nc(Nc3ccccc3)nc(N3CCOCC3)n2)cc1	89.7	77.7	IC50 (HT-29 [3]): 25 µM
NC(=O)c1ccc(Nc2nc(Nc3ccccc3)nc(N3CCOCC3)n2)cc1	87.8	85.8	IC50 (HT-29 [3]): 8.1 µM; IC50 (HCT-116 [4]): 9.6 µM
COc1ccc(Nc2nc(Nc3ccc(SC)cc3)nc(N3CCOCC3)n2)cc1OC	81.4	79.2	–
COc1ccc(Nc2nc(Nc3ccccc3)nc(N3CCOCC3)n2)cc1OC	76.4	84.7	IC50 (HCT-116 [4]): 0.92 µM
COc1ccc(Nc2nc(N3CCOCC3)nc(N3CCOCC3)n2)cc1	74.2	6.9	–
NS(=O)(=O)c1ccc(Nc2nc(N3CCOCC3)nc(N3CCOCC3)n2)cc1	–	–	Activity (HT-29 [1]): inactive; Activity (HCT-116 [2]): inactive
COc1ccccc1Nc1nc(Nc2ccccc2)nc(N2CCOCC2)n1	89.3	78.3	–
Fc1ccc(Nc2nc(N3CCOCC3)nc(N3CCOCC3)n2)cc1	80.2	–	Activity (HCT-116 [2]): inactive
C1CN(c2nc(N3CCOCC3)nc(N3CCOCC3)n2)CCO1	–	–	Activity (HT-29 [1]): inactive; Activity (HCT-116 [2]): inactive
Fc1ccc(Nc2nc(Nc3ccc(OC(F)(F)F)cc3)nc(N3CCOCC3)n2)cc1	85.5	62	–
COc1ccc(Nc2nc(Nc3ccc(OC)cc3)nc(N3CCOCC3)n2)cc1	80.6	53.3	IC50 (HT-29 [3]): 100 µM
Fc1ccc(Nc2nc(Nc3ccccc3)nc(N3CCOCC3)n2)cc1	90	60.1	–
CSc1ccc(Nc2nc(Nc3ccc(C)cc3)nc(N3CCOCC3)n2)cc1	54.1	71.1	IC50 (HCT-116 [4]): 120 µM
c1ccc(Nc2nc(NCCN3CCOCC3)nc(Nc3ccccc3)n2)cc1	23.4	30.1	–
OCCN1CCN(c2nc(Nc3ccccc3)nc(Nc3ccccc3)n2)CC1	76.1	22	–
NS(=O)(=O)c1ccc(Nc2nc(NCc3ccccc3)nc(N3CCOCC3)n2)cc1	68.6	–	Activity (HCT-116 [2]): inactive
Cc1ccc(CNc2nc(Nc3ccccc3)nc(N3CCOCC3)n2)cc1	75.3	15.7	–
c1ccc(Nc2nc(N3CCOCC3)nc(N3CCOCC3)n2)cc1	80.5	44.9	–
